Assay results reported in ChEMBL document CHEMBL3751731, “Ferulic acid-carbazole hybrid compounds: Combination of cholinesterase inhibition, antioxidant and neuroprotection as multifunctional anti-Alzheimer agents” (Bioorg Med Chem, 2016).

biological target: Acetylcholinesterase (Electrophorus electricus, UniProt O42275); assay: Inhibition of electric eel AChE using ATC as substrate preincubated for 5 mins followed by substrate addition measured after 2 mins by Ellman's assay; conditions: not given
Sequence (O42275 whole entry): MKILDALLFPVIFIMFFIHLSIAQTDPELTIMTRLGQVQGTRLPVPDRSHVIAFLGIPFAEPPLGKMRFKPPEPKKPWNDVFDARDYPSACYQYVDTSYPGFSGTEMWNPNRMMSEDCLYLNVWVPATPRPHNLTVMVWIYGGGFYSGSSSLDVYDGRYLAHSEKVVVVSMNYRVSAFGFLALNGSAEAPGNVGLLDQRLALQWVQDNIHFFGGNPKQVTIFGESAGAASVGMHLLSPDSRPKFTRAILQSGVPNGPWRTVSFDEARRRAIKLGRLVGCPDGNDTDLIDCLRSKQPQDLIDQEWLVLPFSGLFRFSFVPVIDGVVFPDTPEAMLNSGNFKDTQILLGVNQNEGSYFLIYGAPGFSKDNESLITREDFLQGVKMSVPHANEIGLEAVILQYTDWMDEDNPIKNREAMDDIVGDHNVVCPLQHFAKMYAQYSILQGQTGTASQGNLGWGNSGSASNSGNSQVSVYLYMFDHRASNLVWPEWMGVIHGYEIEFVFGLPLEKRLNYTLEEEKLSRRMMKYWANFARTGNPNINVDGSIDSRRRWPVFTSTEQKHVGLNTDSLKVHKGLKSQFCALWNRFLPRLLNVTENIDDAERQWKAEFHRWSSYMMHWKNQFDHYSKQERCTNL

| Compound | IC50 [µM] |
| --- | --- |
| CCN(Cc1cccc2[nH]c3cc(Cl)ccc3c12)C(=O)/C=C/c1ccc(O)c(OC)c1 | 1.9 |
| COc1ccc2c(c1)[nH]c1cccc(CN(Cc3ccccc3)C(=O)/C=C/c3ccc(O)c(OC)c3)c12 | > 100 |
| CCN(Cc1cccc2[nH]c3cc(OC)ccc3c12)C(=O)/C=C/c1ccc(O)c(OC)c1 | 61.6 |
| COc1cc(/C=C/C(=O)N(Cc2cccc3[nH]c4ccccc4c23)C2CCCCC2)ccc1O | > 100 |
| COc1cc(/C=C/C(=O)N(Cc2ccccc2)Cc2cccc3[nH]c4ccccc4c23)ccc1O | > 100 |
| COc1ccc2c(c1)[nH]c1cccc(CN(C(=O)/C=C/c3ccc(O)c(OC)c3)C3CCCCC3)c12 | > 100 |

system: not listed separately; assay: Cytotoxicity against rat PC12 cells at 0.1 to 50 uM incubated for 24 hrs by MTT assay; format: cell-based; conditions: pc-12, 24 h
In short: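 PC12 cells were grown in F-12 with 10% FBS and penicillin/streptomycin at 37 °C, 5% CO₂, seeded at 2000 cells/well and grown 24 h. Compounds were added from DMSO (final <0.5%) for 24 h. MTT (5 mg/mL) was added for 4 h, formazan dissolved in DMSO and A540 read after cell-free blank subtraction. Viability is % of control; three independent trials, mean ± SEM.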

| Compound | Activity |
| --- | --- |
| CCN(Cc1cccc2[nH]c3cc(Cl)ccc3c12)C(=O)/C=C/c1ccc(O)c(OC)c1 | Non-toxic |

biological target: Acetylcholinesterase (Homo sapiens, UniProt P22303); assay: Inhibition of human AChE using ATC as substrate preincubated for 5 mins followed by substrate addition measured after 2 mins by Ellman's assay; conditions: not given
In short: (§1)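 Ellman's method with DTNB chromogen, acetylthiocholine (AChE) or butyrylthiocholine (BChE) iodide substrate, in potassium phosphate buffer pH 8.0 (KOH-adjusted). Compounds were diluted from ethanol stocks, with a top final concentration of 10^-4 M. At least five concentrations (normally 10^-4–10^-9 M) were run, each in triplicate, read at 412 nm at 25 °C. IC50 values are from inhibition curves, as means of at least three determinations.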

Sequence of Acetylcholinesterase (Homo sapiens, UniProt P22303) (P22303 whole entry): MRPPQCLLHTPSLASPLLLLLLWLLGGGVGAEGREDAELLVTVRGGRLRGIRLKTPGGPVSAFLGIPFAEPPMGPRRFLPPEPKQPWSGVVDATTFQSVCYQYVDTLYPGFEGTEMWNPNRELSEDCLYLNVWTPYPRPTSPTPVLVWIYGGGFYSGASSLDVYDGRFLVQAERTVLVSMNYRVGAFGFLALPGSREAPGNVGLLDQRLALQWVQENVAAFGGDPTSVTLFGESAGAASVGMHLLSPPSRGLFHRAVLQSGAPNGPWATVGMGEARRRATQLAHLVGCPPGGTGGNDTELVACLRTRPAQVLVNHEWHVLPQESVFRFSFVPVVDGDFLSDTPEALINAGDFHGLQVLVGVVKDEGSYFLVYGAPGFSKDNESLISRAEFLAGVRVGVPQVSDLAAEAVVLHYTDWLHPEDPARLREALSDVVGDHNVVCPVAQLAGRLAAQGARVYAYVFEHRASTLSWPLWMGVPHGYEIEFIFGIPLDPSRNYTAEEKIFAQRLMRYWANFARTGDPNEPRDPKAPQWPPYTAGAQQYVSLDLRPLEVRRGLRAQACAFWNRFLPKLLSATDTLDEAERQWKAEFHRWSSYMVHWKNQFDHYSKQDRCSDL

| Compound | IC50 [µM] |
| --- | --- |
| CCN(Cc1cccc2[nH]c3cc(Cl)ccc3c12)C(=O)/C=C/c1ccc(O)c(OC)c1 | 6.9 |

biological target: Cholinesterase (Equus caballus, UniProt P81908); assay: Inhibition of equine BChE using BTC as substrate preincubated for 5 mins followed by substrate addition measured after 2 mins by Ellman's assay; conditions: not given
Sequence (P81908 whole entry): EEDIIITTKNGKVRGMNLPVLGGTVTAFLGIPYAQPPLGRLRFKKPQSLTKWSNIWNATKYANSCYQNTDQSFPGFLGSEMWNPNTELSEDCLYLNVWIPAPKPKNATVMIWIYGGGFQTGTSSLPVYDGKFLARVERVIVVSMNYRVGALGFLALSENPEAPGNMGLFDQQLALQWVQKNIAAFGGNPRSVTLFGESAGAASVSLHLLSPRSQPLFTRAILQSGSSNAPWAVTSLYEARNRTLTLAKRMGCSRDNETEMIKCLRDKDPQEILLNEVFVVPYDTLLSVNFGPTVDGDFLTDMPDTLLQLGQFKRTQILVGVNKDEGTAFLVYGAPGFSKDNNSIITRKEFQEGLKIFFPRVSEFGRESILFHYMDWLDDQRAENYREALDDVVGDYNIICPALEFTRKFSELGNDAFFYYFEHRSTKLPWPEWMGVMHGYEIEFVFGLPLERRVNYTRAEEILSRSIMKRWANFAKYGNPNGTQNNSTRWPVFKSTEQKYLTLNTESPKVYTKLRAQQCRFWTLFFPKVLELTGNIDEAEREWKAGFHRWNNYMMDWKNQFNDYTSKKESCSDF

| Compound | IC50 [µM] |
| --- | --- |
| CCN(Cc1cccc2[nH]c3cc(Cl)ccc3c12)C(=O)/C=C/c1ccc(O)c(OC)c1 | 3.1 |
| CCN(Cc1cccc2[nH]c3cc(OC)ccc3c12)C(=O)/C=C/c1ccc(O)c(OC)c1 | 19.8 |
| COc1cc(/C=C/C(=O)N(Cc2cccc3[nH]c4ccccc4c23)C2CCCCC2)ccc1O | 22 |
| COc1ccc2c(c1)[nH]c1cccc(CN(C(=O)/C=C/c3ccc(O)c(OC)c3)C3CCCCC3)c12 | 20.5 |

biological target: Cholinesterase (Homo sapiens, UniProt P06276); assay: Inhibition of human BChE using BTC as substrate preincubated for 5 mins followed by substrate addition measured after 2 mins by Ellman's assay; conditions: not given; in short: as §1
Sequence (P06276 whole entry): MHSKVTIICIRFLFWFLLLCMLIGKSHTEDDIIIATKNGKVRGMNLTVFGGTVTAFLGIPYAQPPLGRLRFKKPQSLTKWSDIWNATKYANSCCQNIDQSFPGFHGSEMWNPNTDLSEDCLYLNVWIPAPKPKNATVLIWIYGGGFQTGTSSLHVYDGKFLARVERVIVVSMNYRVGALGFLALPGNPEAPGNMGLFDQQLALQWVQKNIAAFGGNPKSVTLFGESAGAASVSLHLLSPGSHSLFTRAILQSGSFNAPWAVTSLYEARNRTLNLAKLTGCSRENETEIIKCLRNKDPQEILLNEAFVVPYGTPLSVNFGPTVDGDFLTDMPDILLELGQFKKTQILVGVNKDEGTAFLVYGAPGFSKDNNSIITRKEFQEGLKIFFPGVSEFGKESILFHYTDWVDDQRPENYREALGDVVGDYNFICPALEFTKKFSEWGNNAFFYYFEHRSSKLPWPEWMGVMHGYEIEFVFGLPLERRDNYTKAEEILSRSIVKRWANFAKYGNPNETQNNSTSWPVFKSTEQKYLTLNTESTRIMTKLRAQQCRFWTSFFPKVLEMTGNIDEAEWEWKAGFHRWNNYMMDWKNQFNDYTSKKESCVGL

| Compound | IC50 [µM] |
| --- | --- |
| CCN(Cc1cccc2[nH]c3cc(Cl)ccc3c12)C(=O)/C=C/c1ccc(O)c(OC)c1 | 2.8 |

system: not listed separately; assay: Antioxidant activity assessed as DPPH radical scavenging activity at 100 uM after 4 hrs by UV spectrophotometric analysis; format: physicochemical; conditions: not given
In short: (§2)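 DPPH radical at 0.1 mM in ethanol. Test compounds were in ethanol at 1–100 µM (1, 2, 10, 50, 100). Mixture lines used an equimolar (1:1) blend with ferulic acid. Absorbance was read at 517 nm before addition (Abs0) and after 4 h once stable (Abst). Scavenging % = (1 − Abst/Abs0) × 100.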

| Compound | Activity [%] |
| --- | --- |
| COc1cc(/C=C/C(=O)O)ccc1O [FERULATE] | 92.2 |
| CCN(Cc1cccc2[nH]c3cc(Cl)ccc3c12)C(=O)/C=C/c1ccc(O)c(OC)c1 | 91.9 |
| CCN(Cc1cccc2[nH]c3cc(OC)ccc3c12)C(=O)/C=C/c1ccc(O)c(OC)c1 | 94.9 |
| COc1cc(/C=C/C(=O)N(Cc2cccc3[nH]c4ccccc4c23)C2CCCCC2)ccc1O | 89.2 |
| COc1ccc2c(c1)[nH]c1cccc(CN(C(=O)/C=C/c3ccc(O)c(OC)c3)C3CCCCC3)c12 | 88.6 |

system: not listed separately; assay: Antioxidant activity assessed as DPPH radical scavenging activity at 50 uM after 4 hrs by UV spectrophotometric analysis; format: physicochemical; conditions: not given; in short: as §2

| Compound | Activity [%] |
| --- | --- |
| COc1cc(/C=C/C(=O)O)ccc1O [FERULATE] | 72 |
| CCN(Cc1cccc2[nH]c3cc(Cl)ccc3c12)C(=O)/C=C/c1ccc(O)c(OC)c1 | 77.3 |
| CCN(Cc1cccc2[nH]c3cc(OC)ccc3c12)C(=O)/C=C/c1ccc(O)c(OC)c1 | 86.4 |
| COc1cc(/C=C/C(=O)N(Cc2cccc3[nH]c4ccccc4c23)C2CCCCC2)ccc1O | 72 |
| COc1ccc2c(c1)[nH]c1cccc(CN(C(=O)/C=C/c3ccc(O)c(OC)c3)C3CCCCC3)c12 | 82 |

system: not listed separately; assay: Antioxidant activity assessed as DPPH radical scavenging activity at 10 uM after 4 hrs by UV spectrophotometric analysis; format: physicochemical; conditions: not given; in short: as §2

| Compound | Activity [%] |
| --- | --- |
| COc1cc(/C=C/C(=O)O)ccc1O [FERULATE] | 63.1 |
| CCN(Cc1cccc2[nH]c3cc(Cl)ccc3c12)C(=O)/C=C/c1ccc(O)c(OC)c1 | 66 |
| CCN(Cc1cccc2[nH]c3cc(OC)ccc3c12)C(=O)/C=C/c1ccc(O)c(OC)c1 | 71.3 |
| COc1cc(/C=C/C(=O)N(Cc2cccc3[nH]c4ccccc4c23)C2CCCCC2)ccc1O | 63.1 |
| COc1ccc2c(c1)[nH]c1cccc(CN(C(=O)/C=C/c3ccc(O)c(OC)c3)C3CCCCC3)c12 | 50.9 |

system: not listed separately; assay: Antioxidant activity assessed as DPPH radical scavenging activity at 2 uM after 4 hrs by UV spectrophotometric analysis; format: physicochemical; conditions: not given; in short: as §2

| Compound | Activity [%] |
| --- | --- |
| COc1cc(/C=C/C(=O)O)ccc1O [FERULATE] | 44.4 |
| CCN(Cc1cccc2[nH]c3cc(Cl)ccc3c12)C(=O)/C=C/c1ccc(O)c(OC)c1 | 49.1 |
| CCN(Cc1cccc2[nH]c3cc(OC)ccc3c12)C(=O)/C=C/c1ccc(O)c(OC)c1 | 59.2 |
| COc1cc(/C=C/C(=O)N(Cc2cccc3[nH]c4ccccc4c23)C2CCCCC2)ccc1O | 52.4 |
| COc1ccc2c(c1)[nH]c1cccc(CN(C(=O)/C=C/c3ccc(O)c(OC)c3)C3CCCCC3)c12 | 47.9 |

system: not listed separately; assay: Antioxidant activity assessed as DPPH radical scavenging activity at 1 uM after 4 hrs by UV spectrophotometric analysis; format: physicochemical; conditions: not given; in short: as §2

| Compound | Activity [%] |
| --- | --- |
| COc1cc(/C=C/C(=O)O)ccc1O [FERULATE] | 30.3 |
| CCN(Cc1cccc2[nH]c3cc(Cl)ccc3c12)C(=O)/C=C/c1ccc(O)c(OC)c1 | 41.8 |
| CCN(Cc1cccc2[nH]c3cc(OC)ccc3c12)C(=O)/C=C/c1ccc(O)c(OC)c1 | 33.1 |
| COc1cc(/C=C/C(=O)N(Cc2cccc3[nH]c4ccccc4c23)C2CCCCC2)ccc1O | 30.3 |
| COc1ccc2c(c1)[nH]c1cccc(CN(C(=O)/C=C/c3ccc(O)c(OC)c3)C3CCCCC3)c12 | 38.6 |

system: not listed separately; assay: Antioxidant activity assessed as galvinoxyl radical scavenging activity at 100 uM after 19 hrs by UV spectrophotometric analysis; format: physicochemical; conditions: not given
In short: (§3)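 Galvinoxyl radical at 2 µM in ethanol, with compounds in ethanol at 1, 2, 10, 50 or 100 µM. Mixture lines used an equimolar (1:1) blend with ferulic acid. A428 was recorded before addition and after 19 h once stable. Percent radical scavenged = (1 − Abst/Abs0) × 100.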

| Compound | Activity [%] |
| --- | --- |
| COc1cc(/C=C/C(=O)O)ccc1O [FERULATE] | 79 |
| CCN(Cc1cccc2[nH]c3cc(Cl)ccc3c12)C(=O)/C=C/c1ccc(O)c(OC)c1 | 83.2 |
| CCN(Cc1cccc2[nH]c3cc(OC)ccc3c12)C(=O)/C=C/c1ccc(O)c(OC)c1 | 91.9 |
| COc1cc(/C=C/C(=O)N(Cc2cccc3[nH]c4ccccc4c23)C2CCCCC2)ccc1O | 87.2 |
| COc1ccc2c(c1)[nH]c1cccc(CN(C(=O)/C=C/c3ccc(O)c(OC)c3)C3CCCCC3)c12 | 88.6 |

system: not listed separately; assay: Antioxidant activity assessed as galvinoxyl radical scavenging activity at 50 uM after 19 hrs by UV spectrophotometric analysis; format: physicochemical; conditions: not given; in short: as §3

| Compound | Activity [%] |
| --- | --- |
| COc1cc(/C=C/C(=O)O)ccc1O [FERULATE] | 52.2 |
| CCN(Cc1cccc2[nH]c3cc(Cl)ccc3c12)C(=O)/C=C/c1ccc(O)c(OC)c1 | 57 |
| CCN(Cc1cccc2[nH]c3cc(OC)ccc3c12)C(=O)/C=C/c1ccc(O)c(OC)c1 | 78.2 |
| COc1cc(/C=C/C(=O)N(Cc2cccc3[nH]c4ccccc4c23)C2CCCCC2)ccc1O | 42 |
| COc1ccc2c(c1)[nH]c1cccc(CN(C(=O)/C=C/c3ccc(O)c(OC)c3)C3CCCCC3)c12 | 72 |

system: not listed separately; assay: Antioxidant activity assessed as galvinoxyl radical scavenging activity at 10 uM after 19 hrs by UV spectrophotometric analysis; format: physicochemical; conditions: not given; in short: as §3

| Compound | Activity [%] |
| --- | --- |
| COc1cc(/C=C/C(=O)O)ccc1O [FERULATE] | 33.7 |
| CCN(Cc1cccc2[nH]c3cc(Cl)ccc3c12)C(=O)/C=C/c1ccc(O)c(OC)c1 | 38.1 |
| CCN(Cc1cccc2[nH]c3cc(OC)ccc3c12)C(=O)/C=C/c1ccc(O)c(OC)c1 | 40.3 |
| COc1cc(/C=C/C(=O)N(Cc2cccc3[nH]c4ccccc4c23)C2CCCCC2)ccc1O | 23.1 |
| COc1ccc2c(c1)[nH]c1cccc(CN(C(=O)/C=C/c3ccc(O)c(OC)c3)C3CCCCC3)c12 | 50.9 |

system: not listed separately; assay: Antioxidant activity assessed as galvinoxyl radical scavenging activity at 2 uM after 19 hrs by UV spectrophotometric analysis; format: physicochemical; conditions: not given; in short: as §3

| Compound | Activity [%] |
| --- | --- |
| COc1cc(/C=C/C(=O)O)ccc1O [FERULATE] | 15.8 |
| CCN(Cc1cccc2[nH]c3cc(Cl)ccc3c12)C(=O)/C=C/c1ccc(O)c(OC)c1 | 22.4 |
| CCN(Cc1cccc2[nH]c3cc(OC)ccc3c12)C(=O)/C=C/c1ccc(O)c(OC)c1 | 29.2 |
| COc1cc(/C=C/C(=O)N(Cc2cccc3[nH]c4ccccc4c23)C2CCCCC2)ccc1O | 12.4 |
| COc1ccc2c(c1)[nH]c1cccc(CN(C(=O)/C=C/c3ccc(O)c(OC)c3)C3CCCCC3)c12 | 40.9 |

system: not listed separately; assay: Antioxidant activity assessed as galvinoxyl radical scavenging activity at 1 uM after 19 hrs by UV spectrophotometric analysis; format: physicochemical; conditions: not given; in short: as §3

| Compound | Activity [%] |
| --- | --- |
| COc1cc(/C=C/C(=O)O)ccc1O [FERULATE] | 6.6 |
| CCN(Cc1cccc2[nH]c3cc(Cl)ccc3c12)C(=O)/C=C/c1ccc(O)c(OC)c1 | 8.3 |
| CCN(Cc1cccc2[nH]c3cc(OC)ccc3c12)C(=O)/C=C/c1ccc(O)c(OC)c1 | 11.1 |
| COc1cc(/C=C/C(=O)N(Cc2cccc3[nH]c4ccccc4c23)C2CCCCC2)ccc1O | 3.3 |
| COc1ccc2c(c1)[nH]c1cccc(CN(C(=O)/C=C/c3ccc(O)c(OC)c3)C3CCCCC3)c12 | 25.6 |

system: PC-12; assay: Neuroprotective effect in rat PC12 cells assessed as alleviation of H2O2 -induced toxicity after 24 hrs by MTT assay; format: functional, cell-based; conditions: not given
In short: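 PC12 cells (F-12, 10% FBS, 37 °C, 5% CO₂; 2000 cells/well, 24 h pre-culture) were co-treated with compound (0.1, 1, 10, 50; DMSO <0.5%) and H₂O₂ for 24 h. The mixture line used a 1:1 molar blend with ferulic acid. MTT for 4 h, formazan dissolved in DMSO, A540, blank-subtracted. Viability is % of control; three independent trials, mean ± SEM.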

| Compound | Activity |
| --- | --- |
| CCN(Cc1cccc2[nH]c3cc(Cl)ccc3c12)C(=O)/C=C/c1ccc(O)c(OC)c1 | Dose-dependent effect |

system: PC-12; assay: Neuroprotective effect in rat PC12 cells assessed as alleviation of amyloid beta42-induced toxicity after 24 hrs by MTT assay; format: functional, cell-based; conditions: not given
In short: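 Aβ42 was dissolved in hexafluoroisopropanol, dried to a film, taken up in F-12 and held at 4 °C for 24 h. PC12 cells (2000/well, 24 h pre-culture) were co-treated with this Aβ42 and compound (0.1–50; DMSO <0.5%) for 24 h. The mixture line used a 1:1 blend with ferulic acid. MTT for 4 h, A540; % of control, three independent trials, mean ± SEM.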

| Compound | Activity |
| --- | --- |
| CCN(Cc1cccc2[nH]c3cc(Cl)ccc3c12)C(=O)/C=C/c1ccc(O)c(OC)c1 | Dose-dependent effect |
